For data set [1], the system named is Liver microsome. The data set is described as follows: Drug metabolism in human liver microsomes assessed as T-5224 hydroxyl O-glucuronide formation after 10 to 60 mins by HPLC method. In kind it is ADME. The procedure, abridged: (§1)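 Pooled liver (0.5 mg protein/mL) or intestinal (0.25 mg protein/mL) microsomes in 50 mM Tris-HCl pH 7.5, 8 mM MgCl2, alamethicin, 2% DMSO. T-5224 at 1–50 μM, 5 min preincubation at 37°C, started with 2 mM UDPGA. Incubated 10 min, or 20 min for intestinal microsomes at 1–5 μM. Acetonitrile stop, glucuronides by HPLC at 290 nm. Triplicates fitted to a substrate-inhibition model.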

The nature of data set [2]: Drug metabolism in human intestinal microsomes assessed as T-5224 hydroxyl O-glucuronide formation after 10 to 60 mins by HPLC method. In kind it is ADME, Intestine, Microsome. The procedure, abridged:
(§2)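 Pooled liver microsomes (0.5 mg/mL) were incubated 10 min. Pooled intestinal microsomes (0.25 mg/mL) ran 10 min at T-5224 10–50 μM and 20 min at 1–5 μM. Buffer was 50 mM Tris-HCl pH 7.5 with 8 mM MgCl2, alamethicin and 2 mM UDPGA, at 37°C, in triplicate. Glucuronides G2/G3 were read by HPLC at 290 nm and fitted for Vmax/Km.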

The test system of data set [3] is Liver microsome. As to the kind of experiment: Drug metabolism in human liver microsomes assessed as T-5224 acyl O-glucuronide formation per mg protein after 10 to 60 mins by HPLC method. In kind it is ADME. In short, it runs like this:
as §2
A general note: Microsomes from liver hold many membrane-bound enzymes, among them those of drug oxidation.

A short description of data set [4]: Drug metabolism assessed as human CYP2D6*1-mediated metabolite formation at 2 uM after 30 mins by HPLC method. Conditions: 0.5 h. In kind it is ADME. In short, it runs like this:
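Each recombinant human P450 was used at 50 pmol/mL with an NADPH-generating system and 2 μM 14C-T-5224 (0.5% DMSO final). Buffer was 100 mM Tris-HCl pH 7.5, except 100 mM potassium phosphate pH 7.4 for CYP2A6 and CYP2C9*1. Incubation ran 30 min at 37°C and was stopped with acetonitrile/methanol. Radioactive metabolite peaks were detected by C18 HPLC.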

In data set [5] the target is T1, UDP-glucuronosyltransferase 1A1 (Homo sapiens, UniProt P22309).
T1 sequence (P22309 whole entry): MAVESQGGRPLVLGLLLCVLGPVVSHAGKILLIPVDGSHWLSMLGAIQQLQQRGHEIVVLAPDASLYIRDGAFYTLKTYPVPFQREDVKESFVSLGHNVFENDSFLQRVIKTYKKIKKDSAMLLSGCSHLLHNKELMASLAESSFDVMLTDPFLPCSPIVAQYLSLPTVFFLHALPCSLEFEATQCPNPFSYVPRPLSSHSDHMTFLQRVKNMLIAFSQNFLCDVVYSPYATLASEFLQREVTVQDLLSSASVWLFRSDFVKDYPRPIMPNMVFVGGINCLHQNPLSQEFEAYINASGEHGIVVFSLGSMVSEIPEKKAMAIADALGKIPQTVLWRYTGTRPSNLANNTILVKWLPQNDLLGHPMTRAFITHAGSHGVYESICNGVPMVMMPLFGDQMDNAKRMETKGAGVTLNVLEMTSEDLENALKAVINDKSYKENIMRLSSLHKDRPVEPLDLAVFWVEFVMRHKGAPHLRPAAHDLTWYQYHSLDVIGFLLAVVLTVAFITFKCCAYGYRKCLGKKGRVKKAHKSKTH
The data set is described as follows: Substrate inhibition of human UGT1A1-mediated T-5224 hydroxyl O-glucuronide formation after 10 to 60 mins in presence of UDP-glucuronic acid by HPLC method. In kind it is ADME. In short, it runs like this: (§3)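 Recombinant human UGT1A1, UGT1A3 or UGT1A8 from baculovirus-infected insect cells (0.1 mg protein/mL) in 50 mM Tris-HCl pH 7.5, 8 mM MgCl2, alamethicin, 2% DMSO. T-5224 at 1–50 μM with 2 mM UDPGA for 60 min at 37°C. HPLC with UV at 290 nm. Triplicates fitted to a substrate-inhibition model. kcat uses UGT content quantified by immunoblot against recombinant UGT1A1/UGT2B4 standards.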

Data set [6] concerns the target T2, UDP-glucuronosyltransferase 1A8 (Homo sapiens, UniProt Q9HAW9).
T2 sequence (Q9HAW9 whole entry): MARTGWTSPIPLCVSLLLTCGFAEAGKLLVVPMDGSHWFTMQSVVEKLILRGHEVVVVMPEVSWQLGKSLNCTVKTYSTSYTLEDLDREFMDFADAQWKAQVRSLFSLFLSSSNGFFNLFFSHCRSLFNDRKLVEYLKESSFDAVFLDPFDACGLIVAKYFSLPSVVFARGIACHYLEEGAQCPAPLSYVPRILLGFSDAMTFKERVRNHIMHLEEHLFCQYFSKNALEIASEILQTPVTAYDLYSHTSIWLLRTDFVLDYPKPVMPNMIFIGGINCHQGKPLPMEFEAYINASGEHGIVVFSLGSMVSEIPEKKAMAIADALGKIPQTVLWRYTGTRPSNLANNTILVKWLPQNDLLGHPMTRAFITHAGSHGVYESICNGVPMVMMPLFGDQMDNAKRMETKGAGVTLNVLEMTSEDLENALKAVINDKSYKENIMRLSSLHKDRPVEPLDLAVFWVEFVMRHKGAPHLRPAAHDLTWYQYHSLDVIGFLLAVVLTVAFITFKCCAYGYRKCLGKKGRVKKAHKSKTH
The data set is described as follows: Substrate inhibition of human UGT1A8-mediated T-5224 hydroxyl O-glucuronide formation after 10 to 60 mins in presence of UDP-glucuronic acid by HPLC method. In kind it is ADME. In short, it runs like this: as §3

Data set [7] concerns Liver microsome. The data set is described as follows: Drug metabolism in human liver microsomes assessed as Vmax/Km ratio for T-5224 hydroxyl O-glucuronide formation per mg protein after 10 to 60 mins by HPLC method. In kind it is ADME. The procedure, abridged: as §1
Data set [8] has as its target T3, UDP-glucuronosyltransferase 1A3 (Homo sapiens, UniProt P35503).
T3 sequence (P35503 whole entry): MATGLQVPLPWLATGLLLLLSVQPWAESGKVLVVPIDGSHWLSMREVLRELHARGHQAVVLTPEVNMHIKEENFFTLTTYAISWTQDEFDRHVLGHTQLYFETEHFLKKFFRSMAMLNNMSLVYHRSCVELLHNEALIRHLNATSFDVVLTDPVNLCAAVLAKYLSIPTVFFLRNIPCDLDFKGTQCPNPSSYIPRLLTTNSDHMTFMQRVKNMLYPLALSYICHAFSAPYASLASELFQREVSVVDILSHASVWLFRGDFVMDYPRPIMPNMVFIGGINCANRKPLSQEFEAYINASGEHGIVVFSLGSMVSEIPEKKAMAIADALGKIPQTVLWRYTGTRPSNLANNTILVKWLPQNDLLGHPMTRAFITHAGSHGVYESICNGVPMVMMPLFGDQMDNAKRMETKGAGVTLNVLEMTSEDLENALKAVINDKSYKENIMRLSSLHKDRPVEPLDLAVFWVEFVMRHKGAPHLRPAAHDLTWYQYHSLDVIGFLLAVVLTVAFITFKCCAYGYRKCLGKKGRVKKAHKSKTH
As to the kind of experiment: Drug metabolism assessed as human UGT1A3-mediated T-5224 hydroxyl O-glucuronide formation at 5 to 50 uM after 60 mins in presence of UDP-glucuronic acid by HPLC method. In kind it is ADME. The settings on record: recombinant enzyme, 1 h.

Data set [9] can be described thus: Drug metabolism in human intestinal microsomes assessed as Vmax/Km ratio for T-5224 acyl O-glucuronide formation per mg protein after 10 to 60 mins by HPLC method. In kind it is ADME, Intestine, Microsome. In short, it runs like this: as §2

Turning to `O=C(O)CCc1cc(C(=O)c2ccc(OC3CCCC3)cc2O)ccc1OCc1ccc2c(O)noc2c1`, the Km in the data set with Liver microsome [1] stood at 15.7 µM; in data set [2], 3.06 µM. In addition, the Vmax in the data set on Liver microsome [3] is given as 217 pmol/min. Also, the Drug metabolism result in [4] was “metabolite_not_detected”; in data set [8], “metabolite_detected”. The Ki in data set [5] is 4.67 µM; in data set [6] it was 3.64 µM. In addition, the values for the Vmax/Km (with Liver microsome [7]; in [9]) were 19.5 µL/min and 40.9 µL/min, respectively.

As a reminder, the Km is the substrate concentration at which the rate is half of its maximum. Usually Vmax stands for the top rate of the reaction or transport when substrate is in excess.

The record behind these values is ChEMBL document CHEMBL3526015, “Metabolism of the c-Fos/activator protein-1 inhibitor T-5224 by multiple human UDP-glucuronosyltransferase isoforms” (Drug Metab Dispos, 2011).
